Assay results from ChEMBL document CHEMBL4385626, “SAR optimization studies on modified salicylamides as a potential treatment for acute myeloid leukemia through inhibition of the CREB pathway” (Bioorg Med Chem Lett, 2019).
The source made the active and inactive calls. No cut-off for these calls is given here.

Experiments:
[1] = AUC (0 to infinity) in NSG mouse at 2 mg/kg, iv measured after 7 to 150 mins by LC/MS/MS analysis; type: ADME, organism-based; parameters: dose 2 mg/kg, time infinity, route intravenous; details: in vivo
How it was run: (§1)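 Single IV dose of 2 mg/kg to NSG mice (NOD.Cg-Prkdc scid Il2rg tm1Wjl/SzJ), vehicle DMSO/Kolliphor EL/water (3/5/82). Compound levels measured in plasma at various times after injection. PK parameters derived from the plasma time-concentration profiles.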

[2] = tested on: NALM-6; experiment: Cytotoxicity against human NALM6 cells incubated for 3 days by CellTiter-Glo luminescent assay; type: functional, cell-based; details: NALM-6, 72 h
How it was run: (§2)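 CellTiter-Glo viability read-out on leukemia cell lines. IC50 reported as the average of triplicates.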

[3] = Volume of distribution at steady state in NSG mouse at 2 mg/kg, iv measured after 7 to 150 mins by LC/MS/MS analysis; type: ADME, organism-based; details: in vivo; how it was run: as §1
[4] = tested on: HL-60; experiment: Cytotoxicity against human HL60 cells incubated for 3 days by CellTiter-Glo luminescent assay; type: functional, cell-based; details: HL-60, 72 h; how it was run: as §2
[5] = Elimination half life in NSG mouse at 2 mg/kg, iv measured after 7 to 150 mins by LC/MS/MS analysis; type: ADME, organism-based; details: in vivo, read-out: beta t1/2 (converted); how it was run: as §1
[6] = Metabolic stability in mouse liver microsomes assessed as half life in presence of NADPH by LC-MS/MS analysis; type: ADME, Microsome
[7] = Apparent volume of distribution in NSG mouse at 2 mg/kg, iv measured after 7 to 150 mins by LC/MS/MS analysis; type: ADME, organism-based; details: in vivo; how it was run: as §1
[8] = Plasma concentration in NSG mouse at 2 mg/kg, iv measured after 7 to 150 mins by LC/MS/MS analysis; type: ADME, organism-based; details: in vivo; how it was run: as §1
[9] = tested on: KG-1; experiment: Cytotoxicity against human KG1 cells incubated for 3 days by CellTiter-Glo luminescent assay; type: functional, cell-based; details: KG-1, 72 h; how it was run: as §2
[10] = tested on: Bone marrow cell; experiment: Cytotoxicity against human bone marrow cells incubated for 3 days by CellTiter-Glo luminescent assay; type: cell-based; details: 72 h
[11] = Inhibition of KIX-RLucC fused CBP (unknown origin) binding to KID-RLucN fused CREB (unknown origin) transfected in human HEK293 cells preincubated with compound 30 mins before forskolin addition and measured after 90 mins in presence of coelenterazine by split Renilla luciferase complementation assay
[12] = Metabolic stability in human liver microsomes assessed as half life in presence of NADPH by LC-MS/MS analysis; type: ADME, Microsome
[13] = AUC (0 to t) in NSG mouse at 2 mg/kg, iv measured after 7 to 150 mins by LC/MS/MS analysis; type: ADME, organism-based; details: in vivo; how it was run: as §1
[14] = tested on: Jurkat; experiment: Cytotoxicity against human Jurkat cells incubated for 3 days by CellTiter-Glo luminescent assay; type: functional, cell-based; details: 72 h; how it was run: as §2
[15] = MRT (0 to infinity) in NSG mouse at 2 mg/kg, iv measured after 7 to 150 mins by LC/MS/MS analysis; type: ADME, organism-based; details: in vivo; how it was run: as §1
[16] = tested on: HL-60; experiment: Induction of apoptosis in human HL60 cells assessed as PARP cleavage level at 1 uM incubated for 1 day by DAPI staining based flow cytometric analysis (reference value: 1.2 +/- 0.1%); type: functional
[17] = tested on: HL-60; experiment: Induction of cell cycle arrest in human HL60 cells assessed as G2 phase at 1 uM incubated for 1 day by DAPI staining based flow cytometric analysis (reference value: 21.4 +/- 0.42%); type: functional
[18] = organism: Homo sapiens; experiment: Inhibition of CREB in human HL60 cells assessed as downregulation of RFC3 gene expression at 1 uM incubated for 1 day by RT-qPCR analysis; type: cell-based
How it was run: (§3)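 HL60 cells given 1 μM compound for 1 d. RFC3 and POLD2 mRNA measured by RT-qPCR and normalized to 7SL lncRNA. Results given as mean of three independent experiments ± SEM.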

[19] = organism: Homo sapiens; experiment: Inhibition of CBP KIX domain (unknown origin) binding to BODIPY-labeled phosphorylated CREB KID domain (unknown origin) interaction pre-incubated for 30 mins by fluorescence polarization assay
How it was run: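 Fluorescence polarization with BODIPY-labeled phosphorylated CREB KID domain and the CBP KIX domain. Polarization reports the degree of KIX-KID binding.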

[20] = organism: Homo sapiens; experiment: Inhibition of CREB in human HL60 cells assessed as downregulation of POLD2 gene expression at 1 uM incubated for 1 day by RT-qPCR analysis; type: cell-based; how it was run: as §3
[21] = tested on: HL-60; experiment: Induction of cell cycle arrest in human HL60 cells assessed as accumulation at G1 phase at 1 uM incubated for 1 day by DAPI staining based flow cytometric analysis (reference value: 48.37 +/- 0.15%); type: functional
[22] = tested on: HL-60; experiment: Induction of cell cycle arrest in human HL60 cells assessed as S phase at 1 uM incubated for 1 day by DAPI staining based flow cytometric analysis (reference value: 27.5 +/- 0.57%); type: functional
[23] = Clearance in NSG mouse at 2 mg/kg, iv measured after 7 to 150 mins by LC/MS/MS analysis; type: ADME, organism-based; details: in vivo; how it was run: as §1
[24] = tested on: HL-60; experiment: Induction of cell cycle arrest in human HL60 cells assessed as M phase at 1 uM incubated for 1 day by DAPI staining based flow cytometric analysis (reference value: 2.64 +/- 0.06%); type: functional
[25] = tested on: HL-60; experiment: Induction of apoptosis in human HL60 cells assessed as late apoptotic cells at 1 uM incubated for 1 day by AnnexinV/DAPI double staining based flow cytometric analysis (reference value: 1.2 +/- 0.03%); type: functional
[26] = tested on: HL-60; experiment: Induction of apoptosis in human HL60 cells assessed as early apoptotic cells at 1 uM incubated for 1 day by AnnexinV/DAPI double staining based flow cytometric analysis (reference value: 3.2 +/- 0.1%); type: functional
[27] = tested on: HL-60; experiment: Induction of cell cycle arrest in human HL60 cells assessed as cyclin B expression in G2 phase by measuring as fluorescence intensity level at 1 uM incubated for 1 day by flow cytometric analysis (reference value: 1196.33 +/- 40.48); type: functional

O=C(Nc1ccc([N+](=O)[O-])cc1Cl)c1cc(Cl)ccc1O [NICLOSAMIDE]
AUC(0-inf) [1]: 536 ng·h/mL
IC50 [2]: 620 nM
Vdss [3]: 0.0015 mg/ng/mL
IC50 [4]: 300 nM
half-life [5]: 33.6 min
half-life [6]: 6.6 min
Vz [7]: 0.0025 mg/ng/mL
Cp [8]: 0.12 ng/mL
IC50 [9]: 360 nM
IC50 [10]: > 10 µM
IC50 [11]: 1530 nM
half-life [12]: 21 min
AUC(0-t) [13]: 536 ng·h/mL
IC50 [14]: 400 nM
MRT inf [15]: 24.2 min

N#Cc1ccc(NC(=O)c2ccc3ccccc3c2)cc1
IC50 [4]: > 10000 nM
IC50 [9]: > 10000 nM
IC50 [11]: > 7000 nM

O=C(Nc1cc(C(F)(F)F)cc(C(F)(F)F)c1)c1cc(Br)c(-c2ccccc2)cc1O
AUC(0-inf) [1]: 2330 ng·h/mL
Activity [16]: 58.1%
Activity [17]: 14.37%
IC50 [2]: 840 nM
inhibition [18]: Active
Vdss [3]: 0.00087 mg/ng/mL
inhibition [19]: Active
inhibition [20]: Active
IC50 [4]: 430 nM
Activity [21]: 69.77%
Activity [22]: 14.27%
half-life [5]: 123 min
half-life [6]: 159 min
Vz [7]: 0.003 mg/ng/mL
Cp [8]: 19 ng/mL
CL [23]: 0.00086 mg/ng/mL/h
Activity [24]: 1.23%
IC50 [9]: 300 nM
IC50 [10]: > 10 µM
IC50 [11]: 1550 nM
Activity [25]: 30.9%
half-life [12]: 159 min
AUC(0-t) [13]: 2250 ng·h/mL
Activity [26]: 8.8%
IC50 [14]: 680 nM
MRT inf [15]: 61 min

N#Cc1ccc(NC(=O)c2cc3ccccc3cc2O)cc1
IC50 [4]: 1580 nM
half-life [6]: 5.5 min
IC50 [10]: > 10 µM
IC50 [11]: 4030 nM
half-life [12]: 44.9 min

O=C(Nc1ccc([N+](=O)[O-])cc1Cl)c1cc(F)ccc1O
IC50 [2]: 910 nM
IC50 [4]: 280 nM
IC50 [9]: 490 nM
IC50 [11]: 1520 nM
IC50 [14]: 530 nM

COc1cccc(O)c1C(=O)Nc1ccc(C#N)cc1
IC50 [4]: > 10000 nM
IC50 [9]: > 10000 nM
IC50 [11]: > 7000 nM

N#Cc1ccc(NC(=O)c2ccc3cccnc3c2O)cc1
AUC(0-inf) [1]: 4090 ng·h/mL
Activity [16]: 17.3%
IC50 [2]: 130 nM
inhibition [18]: inactive
Vdss [3]: 0.00022 mg/ng/mL
inhibition [20]: inactive
IC50 [4]: 370 nM
Activity [22]: 33.7%
half-life [5]: 83.4 min
half-life [6]: 157 min
Vz [7]: 0.00098 mg/ng/mL
CL [23]: 0.00049 mg/ng/mL/h
IC50 [9]: 2320 nM
IC50 [10]: 3.07 µM
Activity [25]: 3%
half-life [12]: 124 min
AUC(0-t) [13]: 4070 ng·h/mL
FI [27]: 875.33
Activity [26]: 6.3%
IC50 [14]: 180 nM
MRT inf [15]: 27.5 min

N#Cc1ccc(NC(=O)c2cc(Cl)ccc2O)cc1
IC50 [4]: 700 nM
IC50 [9]: 1860 nM
IC50 [11]: 3990 nM

O=C(Nc1cc(C(F)(F)F)cc(C(F)(F)F)c1)c1cc(Br)ccc1O
IC50 [2]: 590 nM
inhibition [19]: Active
IC50 [4]: 290 nM
half-life [6]: 29.1 min
IC50 [9]: 300 nM
IC50 [10]: > 10 µM
IC50 [11]: 1240 nM
half-life [12]: 52 min
IC50 [14]: 350 nM

O=C(Nc1cc(C(F)(F)F)cc(C(F)(F)F)c1)c1ccc(Cl)cc1O
IC50 [2]: 850 nM
inhibition [19]: Active
IC50 [4]: 200 nM
half-life [6]: 31.8 min
IC50 [9]: 620 nM
IC50 [11]: 2530 nM
half-life [12]: 159 min
IC50 [14]: 570 nM

O=C(Nc1ccc(OC(F)(F)F)c(Cl)c1)c1cc(F)ccc1O
IC50 [2]: 1000 nM
IC50 [4]: 550 nM
IC50 [9]: 370 nM
IC50 [14]: 700 nM

N#Cc1ccc(NC(=O)c2ccc(Br)cc2O)c(Cl)c1
IC50 [2]: 1860 nM
IC50 [4]: 730 nM
IC50 [9]: 790 nM
IC50 [14]: 750 nM

O=C(Nc1cc(C(F)(F)F)cc(C(F)(F)F)c1)c1ccc(-c2ccccc2)cc1O
IC50 [2]: 1580 nM
IC50 [4]: 1140 nM
IC50 [9]: 860 nM
IC50 [14]: 1240 nM

N#Cc1ccc(C(=O)Nc2cc3ccccc3cc2O)cc1
IC50 [4]: > 10000 nM
IC50 [9]: > 10000 nM
IC50 [11]: > 7000 nM

N#Cc1ccc(NC(=O)c2ccc3cccnc3c2O)c(F)c1
IC50 [2]: 370 nM
IC50 [4]: 730 nM
IC50 [9]: 3260 nM
IC50 [14]: 420 nM

O=C(Nc1ccc(Cl)cc1)c1ccc2cccnc2c1O
IC50 [2]: 380 nM
IC50 [4]: 630 nM
IC50 [9]: 3300 nM
IC50 [14]: 510 nM

COc1ccc(O)c(C(=O)Nc2ccc(C#N)cc2)c1
IC50 [4]: > 10000 nM
IC50 [9]: > 10000 nM
IC50 [11]: > 7000 nM

N#Cc1ccc(NC(=O)c2ccc(Br)cc2O)cc1Cl
IC50 [2]: 920 nM
IC50 [4]: 440 nM
IC50 [9]: 960 nM
IC50 [14]: 750 nM

N#Cc1ccc(NC(=O)c2ccc3cccnc3c2O)c(C#N)c1
IC50 [2]: 350 nM
IC50 [4]: 890 nM
IC50 [9]: 3770 nM
IC50 [14]: 270 nM

N#Cc1ccc(NC(=O)c2cc(Br)ccc2O)cc1
IC50 [4]: 620 nM
IC50 [9]: 1290 nM
IC50 [11]: 3030 nM
